Assay results published in ChEMBL document CHEMBL3120107, “Cytotoxic cardiac glycosides and coumarins from Antiaris toxicaria” (2014).
Values after ≈ are worked out from the molar mass of the structure shown.

Tests used:
A549 = assay: Cytotoxicity against human A549 cells assessed as growth inhibition after 72 hrs by SRB assay; type: functional; conditions: Homo sapiens, A549, 72 h; read-out: ED50 (the source's name)
Method in brief: (§1)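 Sulforhodamine B assay run by NCI-validated procedure. Cells grown at 37 °C under humidified 5% CO2 in RPMI-1640 with 25 mM HEPES, […] (w/v) sodium bicarbonate, 10% (v/v) FBS and 100 μg/mL kanamycin. Compounds came from DMSO stocks, with final DMSO ≤ 1% (v/v). Continuous exposure for 72 h. ED50 (μg/mL, 50% cell-number reduction) interpolated from dose-response data. Triplicate tests. Doxorubicin served as positive control.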

PC-3 = assay: Cytotoxicity against human PC3 cells assessed as growth inhibition after 72 hrs by SRB assay; type: functional; conditions: Homo sapiens, PC-3, 72 h; read-out: ED50 (the source's name); method in brief: as §1
[1] = Cytotoxicity against human KBVIN cells assessed as growth inhibition after 72 hrs by SRB assay; type: functional; conditions: Homo sapiens, KBVIN, 72 h; read-out: ED50 (the source's name); method in brief: as §1
1A9 = assay: Cytotoxicity against human 1A9 cells assessed as growth inhibition after 72 hrs by SRB assay; type: functional; conditions: Homo sapiens, 1A9, 72 h; read-out: ED50 (the source's name); method in brief: as §1
KB = assay: Cytotoxicity against human KB cells assessed as growth inhibition after 72 hrs by SRB assay; type: functional; conditions: Homo sapiens, KB, 72 h; read-out: ED50 (the source's name); method in brief: as §1
CAKI-1 = assay: Cytotoxicity against human CAKI-1 cells assessed as growth inhibition after 72 hrs by SRB assay; type: functional; conditions: Homo sapiens, CAKI-1, 72 h; read-out: ED50 (the source's name); method in brief: as §1
SK-MEL-2 = assay: Cytotoxicity against human SK-MEL-2 cells assessed as growth inhibition after 72 hrs by SRB assay; type: functional; conditions: Homo sapiens, SK-MEL-2, 72 h; read-out: ED50 (the source's name); method in brief: as §1
MCF7 = assay: Cytotoxicity against human MCF7 cells assessed as growth inhibition after 72 hrs by SRB assay; type: functional; conditions: Homo sapiens, MCF7, 72 h; read-out: ED50 (the source's name); method in brief: as §1
[2] = Cytotoxicity against human U87MG cells assessed as growth inhibition after 72 hrs by SRB assay; type: functional, U-87MG ATCC; conditions: Homo sapiens, U-87 MG, 72 h; read-out: ED50 (the source's name); method in brief: as §1
[3] = Cytotoxicity against human […] cells assessed as growth inhibition after 72 hrs by SRB assay; type: functional; conditions: Homo sapiens, HCT9, 72 h; read-out: ED50 (the source's name); method in brief: as §1

Structure (SMILES) | EC50 (A549) | EC50 (PC-3) | EC50 [1] | EC50 (1A9) | EC50 (KB) | EC50 (CAKI-1) | EC50 (SK-MEL-2) | EC50 (MCF7) | EC50 [2] | EC50 [3]
C[C@]12[C@H](O)C[C@H]3[C@@H](CC[C@]4(O)CCCC[C@]34C=O)[C@@]1(O)CC[C@@H]2C1=CC(=O)OC1 [ANTIARIGENIN] | 0.59 µg/mL (≈ 1.46 µM) | 1.2 µg/mL (≈ 2.97 µM) | 5.1 µg/mL (≈ 12.6 µM) | 0.12 µg/mL (≈ 0.297 µM) | 5.3 µg/mL (≈ 13.1 µM) | 1.3 µg/mL (≈ 3.21 µM) | 0.41 µg/mL (≈ 1.01 µM) | 1.3 µg/mL (≈ 3.21 µM) | 4.6 µg/mL (≈ 11.4 µM) | 4.5 µg/mL (≈ 11.1 µM)
C[C@H]1O[C@@H](O[C@H]2CC[C@]3(C)[C@H]4CC[C@]5(C)[C@@H](C6=CC(=O)OC6)CC[C@]5(O)[C@@H]4CC[C@]3(O)C2)[C@H](O)[C@H](O)[C@H]1O [ANTIAROSIDE A] | 0.044 µg/mL (≈ 0.082 µM) | 0.078 µg/mL (≈ 0.145 µM) | 0.068 µg/mL (≈ 0.127 µM) | 0.02 µg/mL (≈ 0.0373 µM) | 0.0097 µg/mL (≈ 0.0181 µM) | 0.018 µg/mL (≈ 0.0335 µM) | 0.073 µg/mL (≈ 0.136 µM) | 0.063 µg/mL (≈ 0.117 µM) | 0.15 µg/mL (≈ 0.28 µM) | 0.09 µg/mL (≈ 0.168 µM)
C[C@@H]1O[C@H](O[C@@H]2CC[C@]3(C=O)[C@H]4CC[C@]5(C)[C@@H](C6=CC(=O)OC6)CC[C@]5(O)[C@@H]4CC[C@]3(O)C2)[C@H](O)[C@H](O)[C@H]1O [ANTIAROSIDE C] | 0.48 µg/mL (≈ 0.872 µM) | 0.42 µg/mL (≈ 0.763 µM) | 1.6 µg/mL (≈ 2.91 µM) | 0.39 µg/mL (≈ 0.708 µM) | 1.5 µg/mL (≈ 2.72 µM) | 0.32 µg/mL (≈ 0.581 µM) | 0.26 µg/mL (≈ 0.472 µM) | 1.4 µg/mL (≈ 2.54 µM) | 1.7 µg/mL (≈ 3.09 µM) | 1.5 µg/mL (≈ 2.72 µM)
C[C@@H]1O[C@@H](O[C@@H]2CC[C@@]3(CO)[C@H](CC[C@@H]4[C@@H]3CC[C@]3(C)[C@@H](C5=CC(=O)OC5)CC[C@]43O)C2)[C@H](O)[C@H](O)[C@H]1O[C@@H]1O[C@H](CO)[C@@H](O)[C@H](O)[C@H]1O [ANTIAROSIDE D] | 0.38 µg/mL (≈ 0.544 µM) | 0.53 µg/mL (≈ 0.758 µM) | 1.9 µg/mL (≈ 2.72 µM) | 0.74 µg/mL (≈ 1.06 µM) | 1.7 µg/mL (≈ 2.43 µM) | 0.93 µg/mL (≈ 1.33 µM) | 0.31 µg/mL (≈ 0.444 µM) | 1 µg/mL (≈ 1.43 µM) | 4.2 µg/mL (≈ 6.01 µM) | 1.9 µg/mL (≈ 2.72 µM)
C[C@@H]1O[C@H](O[C@H]2CC[C@@]3(C(=O)O)[C@H](CC[C@@H]4[C@@H]3CC[C@]3(C)[C@@H](C5=CC(=O)OC5)CC[C@]43O)C2)[C@H](O)[C@H](O)[C@H]1O [ANTIAROSIDE E] | 0.07 µg/mL (≈ 0.127 µM) | 0.16 µg/mL (≈ 0.291 µM) | 0.57 µg/mL (≈ 1.04 µM) | 0.13 µg/mL (≈ 0.236 µM) | 0.49 µg/mL (≈ 0.89 µM) | 0.13 µg/mL (≈ 0.236 µM) | 0.12 µg/mL (≈ 0.218 µM) | 0.42 µg/mL (≈ 0.763 µM) | 0.73 µg/mL (≈ 1.33 µM) | 0.35 µg/mL (≈ 0.636 µM)
C[C@@H]1O[C@H](O[C@H]2CC[C@@]3(C(=O)O[C@@H]4O[C@H](CO)[C@@H](O)[C@H](O)[C@H]4O)[C@H](CC[C@@H]4[C@@H]3CC[C@]3(C)[C@@H](C5=CC(=O)OC5)CC[C@]43O)C2)[C@H](O)[C@H](O)[C@H]1O [ANTIAROSIDE F] | 0.54 µg/mL (≈ 0.758 µM) | 0.89 µg/mL (≈ 1.25 µM) | 2.2 µg/mL (≈ 3.09 µM) | 0.97 µg/mL (≈ 1.36 µM) | 1.8 µg/mL (≈ 2.53 µM) | 1.2 µg/mL (≈ 1.68 µM) | 0.32 µg/mL (≈ 0.449 µM) | 1.3 µg/mL (≈ 1.82 µM) | 4.5 µg/mL (≈ 6.31 µM) | 3.4 µg/mL (≈ 4.77 µM)
C[C@@H]1O[C@H](O[C@H]2CC[C@]3(C(=O)O)[C@H]4C[C@@H](O)[C@]5(C)[C@@H](C6=CC(=O)OC6)CC[C@]5(O)[C@@H]4CC[C@]3(O)C2)[C@H](O)[C@H](O)[C@H]1O [ANTIAROSIDE G] | 5.3 µg/mL (≈ 9.1 µM) | – | – | – | – | – | – | 17.5 µg/mL (≈ 30 µM) | – | –
C[C@]12CC[C@H](O)C[C@@]1(O)CC[C@@H]1[C@@H]2CC[C@]2(C)[C@@H]([C@]3(O)COC(=O)C3)CC[C@]12O [ANTIAROTOXININ A] | 4.3 µg/mL (≈ 10.5 µM) | – | – | – | – | – | – | 15 µg/mL (≈ 36.7 µM) | – | –
